# Source: PubChem BioAssay
# Only some compounds are listed: those with a hit (about 1.8% of all), similar ones and a draw of the others.
# LMPTP block = blocks human LMPTP phosphatase. AID 651560. inhibition, % at 20 µM. recombinant LMPTP-A, OMFP fluorogenic substrate, fluorescence intensity. 0.22% of 360,000 active. P24666;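 active means compounds that cut the enzyme signal by at least half of the control window in the single-dose screen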;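 further: plate controls were DMSO wells with enzyme plus substrate for no effect and substrate without enzyme for full effect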
# Target sequence (P24666 whole entry, looked up): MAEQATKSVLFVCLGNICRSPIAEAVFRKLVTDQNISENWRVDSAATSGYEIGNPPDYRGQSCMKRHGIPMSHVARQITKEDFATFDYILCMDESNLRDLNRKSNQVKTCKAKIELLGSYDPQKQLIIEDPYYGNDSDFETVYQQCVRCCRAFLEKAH
#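 Assay system: LMPTP-A enzyme. Input: 0.625 nM LMPTP-A final. Probe or stimulus: 400 µM OMFP. Compound dosing: single 20 µM dose. Schedule: 50 min dark incubation at room temperature. Detection: fluorescence intensity of OMFP turnover product. Read-out: percent inhibition versus substrate-only and uninhibited controls. Benchmarks: no-enzyme low control, uninhibited high control.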
# DNMT1 inh = DNMT1 (human) enzyme inhibition | P26358 | DNMT1 molecular beacon, Hinp1I cleavage, fluorescence | inhibition (reported as % activation of signal), % at 10 µM | 0.83% of 360,000 active | AID 588458; in the data active means inhibition above about 50%
# Scp1 inh = inhibitors of human Scp-1 phosphatase; inhibition, % at 20 µM; Recombinant Scp1, phosphopeptide, malachite green phosphate absorbance; AID 493091; Q9GZU7; 0.88% of 340,000 active;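 active means inhibition above about 50% at 20 µM, limit read from the data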;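 further: plate controls were DMSO wells with enzyme for no effect and wells lacking enzyme for full effect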
# Target sequence (Q9GZU7 76-261 limits assumed): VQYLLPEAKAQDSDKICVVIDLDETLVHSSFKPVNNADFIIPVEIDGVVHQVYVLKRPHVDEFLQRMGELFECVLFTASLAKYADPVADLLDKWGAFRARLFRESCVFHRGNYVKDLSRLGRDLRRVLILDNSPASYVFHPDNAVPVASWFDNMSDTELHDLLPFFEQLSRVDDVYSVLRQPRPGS
#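 Material: truncated SCP-1 phosphatase (76-261aa) / Buffer or medium: 50 mM Tris acetate pH 5.5, 0.005% Tween-20, 10 mM MgCl2 / Compound dosing: one concentration, 20 µM, with 1.0% DMSO / Incubation: 45 min room-temperature reaction, 5 min colour, 30 min stabiliser / Detection: colorimetric free-phosphate detection, absorbance 630 nm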
# STEP block = STEP (human) phosphatase inhibition; AID 588621; 0.25% of 360,000 active; recombinant STEP, OMFP fluorogenic substrate, fluorescence; inhibition, % at 20 µM; P54829;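 active means inhibition at 20 µM, scaled per plate between control wells, above about 37%, limit read from the data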;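 further: 0% = DMSO with enzyme and substrate and 100% = substrate only without enzyme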
#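 System: STEP (striatal-enriched tyrosine phosphatase) enzyme, cell-free; medium: Bis-Tris pH 6.0 buffer with DTT, detergent; dosing: 20 µM, 1% DMSO; times: reaction 20 min, ambient temperature; detection: fluorescence, 480/540 nm; read-out basis: normalized % inhibition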
# SUMO1 PPI mod = alters human SUMO1 binding to SIM partners; inhibition, % at 20 µM; SUMO1 binding to a labelled peptide, TR-FRET, 1 h; P63165; 0.33% of 360,000 active; in the data active means inhibition above about 37%
# Target sequence (P63165 whole entry, looked up): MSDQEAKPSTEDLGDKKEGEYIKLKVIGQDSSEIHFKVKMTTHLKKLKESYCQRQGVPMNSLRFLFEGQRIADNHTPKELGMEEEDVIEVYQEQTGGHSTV
# HKDC1 inhibitor = blocks human hexokinase HKDC1 activity | Q2TB90 | recombinant HKDC1, G6PDH/diaphorase resazurin coupled fluorescence | inhibition, % at 20 µM | 0.16% of 340,000 active | AID 493160;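 active means inhibition above about 35% when tested at 20 µM, limit read from the data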;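 further: plate controls were DMSO wells with enzyme for no effect and DMSO wells lacking enzyme for full effect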
#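 Assay system – recombinant HKDC1 (HK5) hexokinase enzyme, produced in-house · Input – HKDC1 at 5 µg/mL · Reagent – glucose plus 1 mM ATP as hexokinase substrates · Timing – 90 min reaction incubation at room temperature, dark · Measured by – G6PDH/diaphorase-coupled fluorescence, 1 mM NADP, 100 µM resazurin, 525/613 nm · Benchmarks – DMSO-enzyme wells negative, buffer-substituted wells positive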
# Active calls of the source: *; nt = no result shown; + = active, no number.
SMILES,LMPTP block,DNMT1 inh,Scp1 inh,STEP block,SUMO1 PPI mod,HKDC1 inhibitor
C[N+]12CCCCC1C(COC(=O)c1ccc3c(c1)OCO3)CCC2 (centres undefined),-0.6,2.1,106.0*,2.0,0.5,-6.1
O=C(NN1C(=O)/C(=C/c2ccc(O)c(O)c2)SC1=S)c1ccccc1,31.4,50.3*,-17.1,3.6,4.8,5.9
CCCN(CCC)C1=CC(=[N+]2CCCC2)CC(C)(C)C1,-1.7,16.6,76.9*,-1.0,-0.3,-2.6
CCOC(=O)[C@]12CCCC=C1N(Cc1ccc3c(c1)OCO3)C(=O)[C@H](CC(=O)N1CCN(C(=O)C3CC3)CC1)C2,-1.7,nt,nt,nt,2.2,nt
O=C(C[n+]1ccc(CCSc2ccc(F)cc2)cc1)c1ccccc1,53.5*,-47.8,16.7,1.1,-14.7,13.4
CC(C(=O)Nc1ccc(C#N)cc1)N(C)CC(=O)N(C)c1c(N)n(Cc2ccccc2)c(=O)[nH]c1=O (centres undefined),-0.5,4.3,-9.5,-3.7,46.5*,-5.3
COc1ccc(CCN2CC(C(=O)N3CCSCC3)CCC2=O)cc1 (centres undefined),-0.6,2.4,12.0,-1.9,-0.3,-8.3
CCN(CC)S(=O)(=O)c1ccc(-c2nnc(SCC(=O)N3CCOCC3)o2)cc1,-2.0,3.5,-3.0,2.5,1.6,-8.3
O=c1[nH]nc(CNc2ccc(O)cc2)c2ccccc12,13.3,5.6,6.3,-0.7,55.1*,15.4
Oc1cc2c(cc1O)C1c3ccc(O)c(O)c3OCC1(O)C2 (centres undefined),3.2,9.7,60.9*,4.0,9.6,6.5
CCO[C@H]1C[C@@H](c2ccc(CC)cc2)N(S(=O)(=O)c2ccc(C)cc2)C2CC(c3ccc(CC)cc3)N(S(=O)(=O)c3ccc(C)cc3)CC21 (some centres undefined),0.6,nt,nt,nt,-2.3,nt
CCOC(=O)N1CCN(CC(O)COc2ccccc2C(C)C)CC1 (centres undefined),0.2,3.0,-7.6,-0.9,-2.0,-5.2
Cc1c(C(=O)N2CCN(c3ccccc3)CC2)sc2nc3n(c(=O)c12)CCC3,-0.7,-0.1,-4.7,0.1,1.1,-2.3
Cc1ccnc(NS(=O)(=O)c2ccc(NC(=O)Cc3ccc(F)cc3)cc2)n1,-2.1,4.1,-0.9,-1.5,3.1,-4.1
CCOc1ccc(NC(=O)c2ccc(CNc3c(NC4CCCCC4)c(=O)c3=O)cc2)cc1,-1.5,55.7*,4.1,-0.3,12.2,-5.8
CCC/C(=N\NC(=O)CNC(=O)/C=C/c1ccco1)c1ccccc1,-2.3,7.6,6.1,4.1,-6.3,-3.1
COc1ccc(N2CCN(CCCn3cnc4c(OC)ncnc43)CC2)cc1,0.0,3.6,nt,2.0,-1.8,nt
Nc1c(C(=O)NC2CC2)sc2nc3c(c(-c4ccco4)c12)CC/C3=C/c1ccco1,70.8*,91.2*,83.8*,14.9,94.9*,27.9
O=C(O)c1c2c(nc3ccc(S(=O)(=O)N4CCC(C(=O)NC5CCCCCC5)CC4)cc13)CCCC2,0.9,2.6,31.8,0.6,41.7*,4.0
CN=c1sc2c(n1C)C(=O)c1ccccc1C2=O,1.9,15.6,-7.6,6.1,-16.1,23.8
CCC(C(=O)NC1CCCC1)n1c(-c2ccnc3ccccc23)nc2ccccc21 (centres undefined),0.2,nt,nt,nt,-1.4,nt
CC(C)c1nnc(NC(=O)Cc2cccs2)s1,-1.8,-2.4,-3.0,-0.4,-0.2,-4.2
O=c1c2ccccc2nc(/C=C/c2ccccc2)n1CCc1ccccc1,-0.9,0.7,-2.0,-0.3,-2.1,-7.9
COc1ccc(Nc2nc(NCc3cccs3)nc3ccsc23)cc1OC,56.3*,-9.4,nt,3.6,-7.9,nt
C#CCOCCOCCOCCNc1nc(N2CCN(C(=O)CCCCCCCCCCNC(=O)Cn3cc(C[C@@H](C)O)nn3)CC2)nc(N2CCN(C(=O)CCCCCCCCCCNC(=O)[C@H](CCCN=C(N)N)n3cc(C[C@@H](C)CC)nn3)CC2)n1,13.4,-108.0,25.0,5.3,105.5*,-7.0
SMILES,LMPTP block,DNMT1 inh,Scp1 inh,STEP block,SUMO1 PPI mod,HKDC1 inhibitor
C=CCn1c(COc2ccccc2-c2ccccc2)nnc1SCC(=O)NC(=O)NCc1ccco1,1.7,2.1,0.6,0.8,0.0,0.4
N#Cc1c(-c2ccc(Cl)cc2)cc(-c2cccs2)nc1SCC(=O)O,91.6*,9.4,89.7*,97.8*,2.3,14.9
Cc1cc(C)n(-c2ccc(C(=O)OCC(=O)Nc3ccccc3F)cc2)n1,-0.6,2.2,-0.1,2.7,-6.2,0.8
O=C(/C=C/c1ccc([N+](=O)[O-])cc1)Oc1ccc(/C=N/NC(=O)c2ccncc2)cc1,46.7,4.9,-6.5,1.6,47.3*,12.2
O=C(N/N=C/c1ccccc1)c1ccc(NC(=O)c2ccc(F)cc2)cc1,2.4,5.7,-5.5,0.4,1.5,-4.3
Cc1cc(OCC(=O)Nc2cccnc2)c2c(C)c(C)c(=O)oc2c1,2.2,4.8,1.8,4.2,75.8*,1.1
Cc1cc(C)cc(N(CCC#N)C(=O)COC(=O)C2CCN(c3ccc(C(F)(F)F)cn3)CC2)c1,4.4,-1.6,5.6,-2.2,8.9,2.6
Oc1cccc(C=Nc2cccc3ccccc23)c1O,25.1,-8.6,-7.0,6.4,67.5*,16.6
CN(C)S(=O)(=O)c1cccc(NC(=S)N/N=C/c2ccc(O)c(O)c2O)c1,60.7*,-5.5,-13.7,10.9,26.7,32.0
CC(Nc1nc(-c2ccccc2)nc2ccccc12)c1ccccc1 (centres undefined),52.0*,-14.7,0.3,-2.9,2.9,-2.1
O=C(Nc1cccc(-c2nc3ncccc3o2)c1)c1sc2ccccc2c1Cl,50.2*,41.6,2.4,9.9,1.4,-5.2
CN(C)c1ccc(CC(=O)N2CCCC(c3cc(C(=O)Nc4ccc(F)c(Cl)c4)no3)C2)cc1 (centres undefined),3.5,-5.6,nt,0.5,-3.4,nt
COc1cc(C(=O)OC(C)C(=O)NC2CCCCC2C)c([N+](=O)[O-])cc1OC (centres undefined),0.2,1.8,7.9,-2.5,-13.6,2.1
COC(=O)c1ccc(C(=O)Nc2ccc(N)cc2N)cc1,6.3,-17.5,-9.1,1.4,46.9*,8.2
COc1cc(/C=N/NC(=O)c2ccc3c(c2)OCO3)ccc1O,1.4,-0.3,-5.0,0.5,-23.1,3.3
CN(C)C(=O)c1cccc(-c2cnc3c(NC=O)cc(-c4ccccc4N(C)C)cn23)c1,-3.9,140.6*,nt,-67.3,-4.3,nt
CC1=C(C(=O)N(C(C)C)C(C)C)CC(CC(=O)NC(c2ccccc2)c2ccccc2)C(=O)N1Cc1ccc(C(C)(C)C)cc1 (centres undefined),3.2,-6.5,nt,-1.1,0.2,nt
C#CCOCCOCCOCCNc1nc(N2CCN(C(=O)CCCCCCCCCCNC(=O)Cn3cc(CCCCCN)nn3)CC2)nc(N2CCN(C(=O)CCCCCCCCCCNC(=O)[C@H]([C@@H](C)CC)n3cc(CCCCN=C(N)N)nn3)CC2)n1,5.0,-32.2,40.2,7.7,38.6*,3.2
C[C@H]1CN([C@@H](C)CO)C(=O)c2cc(Br)cnc2O[C@@H]1CN(C)S(=O)(=O)c1ccccc1,-1.5,1.2,nt,-1.8,1.5,nt
Cc1c(C(=O)NCc2ccc(F)cc2)sc(=O)n1Cc1ccccc1F,1.1,2.8,nt,0.0,-0.4,nt
O=C(Cc1cccs1)Nc1nnc(CCc2ccccc2)s1,0.9,2.4,0.3,-1.4,-3.1,-1.2
